Series [1] deals with 3D ECTs. Nature of the series: Contractility. The format is cell-based, human. The note with it: for MEC (minimum effective concentration), active force: serum-free, paced at 1 Hz, 15 min per concentration. The method, boiled down: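 Tissues were built from iCell cardiomyocytes plus human ventricular cardiac fibroblasts in hydrogel on Biowire II wires. After 30 min chamber equilibration, a 30-s baseline video was recorded, then a second one 10 min after a medium-pipetting step. Test compound in DMSO was added cumulatively at 3 or 4 rising concentrations (final DMSO 0.001–0.1%), 15 min each, with a 30-s video per concentration. n=6–9 tissues, one compound per tissue.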

For a further series, the system named is NaV1.5. The note with it: read-out: NaV1.5 IC50; ref Wang et al. 2010; cited from earlier work.
The subject of series [2] is 2D hiPSC-CMs. Put plainly: Motion-field imaging contractility. The format is cell-based, human. The note with it: for MEC (minimum effective concentration), maximum contraction speed: serum-containing medium, concentration for 1.08-fold increase or 0.92-fold decrease. The method, boiled down:
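Thawed iCell hiPSC-CMs were re-plated on day 7 onto a ~3 mm fibronectin spot and cultured 5–9 days at 37°C, 5% CO2, with serum-containing medium overnight before recording. Phase-contrast video at 4x, 150 frames/s, analysed by block-matching. After sham baseline, cumulative additions from 1,000-fold DMSO stocks (final DMSO 0.1–0.4% v/v), 15 min each, 10-s videos; 4–5 wells. MEC by four-parameter log fit, 1.08/0.92-fold cutoffs.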

Another series deals with CaV1.2. The note with it: read-out: CaV1.2 IC50; ref Ando et al. 2017; cited from earlier work.
For a further series, the system named is hERG. The note with it: read-out: hERG IC50; ref Sube and Ertel 2017; cited from earlier work. For orientation: hERG is a cardiac potassium channel; its block is linked to QT prolongation.
Series [3] relates to 2D hiPSC-CMs. The note with it: ref Okai et al. 2020; cited from earlier work.
The subject of series [4] is 3D ECTs. The note with it: read-out: EC50, positive inotropic effect; same 3D ECT model; ref Feric et al. 2019; cited from earlier work.
The test system of another series is aligned hiPSC-CMs. The note with it: ref Satsuka et al. 2024; cited from earlier work.

Where a name gives a salt, the structure may show the parent alone.

For orientation: IC50 means the concentration that inhibits the measured activity by half. On to `CC(C)NCC(O)COc1cccc2ccccc12` (racemic) [Propranolol, (±)-propranolol hydrochloride], for which the “MEC (minimum effective concentration), active force” value in the series with 3D ECTs [1] is reported as 3.0 µM; in the series on 3D ECTs [1] (listed as propranolol) it was around 3 µM. The IC50 with NaV1.5 is 3000 nM.

Turning to `Nc1cc(-c2ccncc2)c[nH]c1=O` [Amrinone, amrinone], the “MEC (minimum effective concentration), maximum contraction speed” value in the series with 2D hiPSC-CMs [2] was above 100 µM.

On to `CC(=O)Oc1ccccc1C(=O)O` [Aspirin, acetylsalicylic acid], for which, in the series with 3D ECTs [1], the “Concentration up to which no effect on active force was observed” value (“Concentration up to which no effect” below) came out at 300 µM and the “MEC (minimum effective concentration), active force” value is on record as above 300 µM. Moreover, the “MEC (minimum effective concentration), maximum contraction speed” value with 2D hiPSC-CMs [2] is given as above 300 µM.

For the compound `C[C@H](CS)C(=O)N1CCC[C@H]1C(=O)O` [Captopril, captopril], in the series with 3D ECTs [1], the “Concentration up to which no effect” value worked out at 100 µM and the “MEC (minimum effective concentration), active force” value was above 100 µM. Further, the “MEC (minimum effective concentration), maximum contraction speed” value in the series with 2D hiPSC-CMs [2] was above 100 µM.

On to `CN/C(=N/CCSCc1nc[nH]c1C)NC#N` [Cimetidine, cimetidine], for which, in the series with 3D ECTs [1], the “Concentration up to which no effect” value is reported as 100 µM and the “MEC (minimum effective concentration), active force” value was above 100 µM. The “MEC (minimum effective concentration), maximum contraction speed” value in the series with 2D hiPSC-CMs [2] is recorded as above 100 µM.

As to `COc1ccc(Cl)cc1C(=O)NCCc1ccc(S(=O)(=O)NC(=O)NC2CCCCC2)cc1` [Glibenclamide, glyburide], in the series with 3D ECTs [1], the “MEC (minimum effective concentration), active force” value was above 100 µM. Also, in the series with 2D hiPSC-CMs [2], the “MEC (minimum effective concentration), maximum contraction speed” value was above 100 µM.

Take `O=C(CCCN1CCC(O)(c2ccc(Cl)cc2)CC1)c1ccc(F)cc1` [Haloperidol, haloperidol]: the “MEC (minimum effective concentration), active force” value with 3D ECTs [1] is 0.30 µM. In the series with 2D hiPSC-CMs [2], the “Concentration at which irregular beating was induced” value was “above 0.10 µM” and the “MEC (minimum effective concentration), maximum contraction speed” value is given as above 0.10 µM. Further, the IC50 in the series with CaV1.2 is 1300 nM.

As to `CC(C)NCC(O)c1ccc(O)c(O)c1` (stereo not shown) [Isoproterenol, isoproterenol], in the series with 3D ECTs [1], the “MEC, positive inotropic effect (active force)” value was “below 0.1 nM” and the “MEC (minimum effective concentration), active force” value was below 0.00010 µM. The “MEC, positive inotropic effect (maximum contraction speed)” value with 2D hiPSC-CMs [2] is 0.35 nM.

Consider `Cc1ccc(N(CC2=NCCN2)c2cccc(O)c2)cc1` [Phentolamine, phentolamine hydrochloride], for which the “Concentration up to which no effect” value with 3D ECTs [1] came out at 3.0 µM. For the same compound, in the series with 2D hiPSC-CMs [2], the “MEC (minimum effective concentration), maximum contraction speed” value is reported as above 0.30 µM. Further, in the series with hERG, the IC50 is 850 nM.

On to `COc1ccc(-c2nc3ccc(C4=NNC(=O)CC4C)cc3[nH]2)cc1` (stereo not shown) [Pimobendan, pimobendan], for which the “MEC (minimum effective concentration), maximum contraction speed” value in the series on 2D hiPSC-CMs [2] is listed as above 60 µM.

With `CC[C@H](C)C(=O)O[C@H]1C[C@H](O)C=C2C=C[C@H](C)[C@H](CC[C@@H](O)C[C@@H](O)CC(=O)O)[C@H]21` [Pravastatin, pravastatin], in the series on 3D ECTs [1], the “Concentration up to which no effect” value is listed as 100 µM and the “MEC (minimum effective concentration), active force” value was above 100 µM. Further, in the series with 2D hiPSC-CMs [2], the “MEC (minimum effective concentration), maximum contraction speed” value was above 100 µM.

On to `CCOc1ccccc1OCCN[C@H](C)Cc1ccc(OC)c(S(N)(=O)=O)c1` [Tamsulosin, tamsulosin], for which, in the series on 3D ECTs [1], the “Concentration up to which no effect” value stood at 1.0 µM and the “MEC (minimum effective concentration), active force” value is recorded as 3.0 µM. In the series with 2D hiPSC-CMs [2], the “MEC (minimum effective concentration), maximum contraction speed” value is recorded as above 3.0 µM.

Regarding `CN(C)C/C=C(/c1ccc(Br)cc1)c1cccnc1` [Zimelidine, zimelidine], in the series with 3D ECTs [1], the “Concentration up to which no effect” value came to 3.0 µM. Also, in the series on 2D hiPSC-CMs [2], the “MEC (minimum effective concentration), maximum contraction speed” value was above 0.10 µM.

Take `CC(CCc1ccc(O)cc1)NCCc1ccc(O)c(O)c1` (stereo not shown) [dobutamine]: in the series on 2D hiPSC-CMs [3], the “Inotropic effect in 2D hiPSC-CMs (previous study)” value is “positive inotropic effect”.

Broadly, the EC50 is the midpoint of the concentration-response curve. Consider `Cc1[nH]c(=O)c(C#N)cc1-c1ccncc1` [milrinone], for which the EC50 with 3D ECTs [4] is 1.6 nM. Moreover, in the series on aligned hiPSC-CMs, the “Inotropic effect in aligned hiPSC-CMs” value is given as “remained undetectable”.

The values are drawn from publication PMC12118959 (Toxicological Sciences, 2025).
